Only some compounds are listed: those with a hit (about 3.1% of all), similar ones and a draw of the others.
FN deposit inh: fibronectin deposition inhibition. AID 743247. 350,000 tested, 0.086% active. inhibition, % at 12.6 µM. AH1F fibroblasts, Alexa488-fibronectin deposition fluorescence, overnight;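 active means mean inhibition across replicates of 30% or more, regardless of how many single replicates reach that level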
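test system = AH1F fibroblasts assembling fluorescent fibronectin matrix | quantity = 10000 AH1F cells per well | buffer or medium = DMEM plus 2% serum, read in PBS | doses = single dose, pinned | incubation = 1 h cell attachment, overnight exposure to compound and label | detection = fluorescence at 485 nm excitation, 525 nm emission | read-out basis = inhibition from reduced deposited-fibronectin fluorescence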
PAX8 reporter: PAX8 transcriptional activity inhibition; RMG-I TPO-luciferase reporter, SteadyGlo, 24 h; inhibition, % at 12.6 µM; 360,000 tested, 1.2% active; AID 652154;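 active means mean replicate inhibition at least 60% with every replicate also reaching 60%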;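 further: luciferase light reporting Pax8 driven TPO promoter activity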
Env fusion inh: HIV envelope-mediated fusion inhibition; AID 651610; inhibition, % at 12.3 µM; 360,000 tested, 1.1% active; HeLa-JRFL Env/CEM21 cell fusion, luciferase;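 active means mean replicate inhibition score of at least 50 and every replicate individually at or above 50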
FGF22 binding: binders of recombinant human FGF22 by thermal shift; Q9HCT0; SYPRO orange fluorescence; percent of sucrose octasulfate shift, DMSO zero; activity (Tm shift, normalised), % at 9.99 µM; 340,000 tested, 1.5% active;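 active means mean Tm shift, scaled 0 neutral to 100 positive control, at about 1.3% or above, every replicate too, limit read from the data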
Target sequence (Q9HCT0 whole entry, looked up): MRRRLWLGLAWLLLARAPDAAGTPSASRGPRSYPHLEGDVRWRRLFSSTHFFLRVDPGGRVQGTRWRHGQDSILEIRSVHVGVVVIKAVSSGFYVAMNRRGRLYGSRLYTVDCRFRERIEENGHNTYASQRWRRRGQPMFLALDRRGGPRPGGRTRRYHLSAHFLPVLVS
EWS-Fli inh: EWS/Fli transcriptional activity inhibition; A673 NR0B1-luciferase reporter, viability-normalised; inhibition, % at 12.6 µM; 350,000 tested, 0.67% active;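 active means mean inhibition of at least 50% after viability correction, with every replicate also passing that limit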;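 further: firefly luciferase signal divided by Alamar Blue viability fluorescence both relative to DMSO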
PGC1a acetyl inh: modulators of PGC1a acetylation; U2OS PGC1a acetylation, AlphaScreen anti-acetyl-lysine; with virally co-expressed GCN5 acetyltransferase; inhibition, % at 15.6 µM; 350,000 tested, 0.17% active; AID 651687;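 active means every replicate shows inhibition of at least 40%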
Of the large screens only hits and unclear results are named; the others gave an inactive call.

CCCCCC(=O)Nc1nc(C)c(-c2csc(Nc3cc(OC)ccc3OC)n2)s1	FGF22 binding 43.9 (no result: Env fusion inh)
CC(=O)O/N=C/c1c(Cl)n(C)c2ccccc12	FGF22 binding 44 (no result: PGC1a acetyl inh)
O=C(C[C@@H]1CC[C@@H]2[C@H](COC[C@H](O)CN2S(=O)(=O)c2ccc(Oc3ccccc3)cc2)O1)NC1CCC1	none (no result: PAX8 reporter, Env fusion inh, EWS-Fli inh)
Cc1ccc(-c2cn(-c3ccccc3)c3[n+]2CCCS3)cc1	PAX8 reporter 79
Cc1ccc(C)n1-c1cccc(NC(=O)c2ccccc2)c1	none (no result: Env fusion inh, FGF22 binding, EWS-Fli inh, PGC1a acetyl inh)
CCCCN(C)CCNC(=O)c1cc(-c2cccnc2)nc2ccc(S(=O)(=O)N3CCC(C)CC3)cc12	none (no result: EWS-Fli inh)
C[C@H](CO)N1C[C@H](C)[C@H](CN(C)C(=O)Nc2ccc3c(c2)OCO3)Oc2ccc(NC(=O)c3ccncc3)cc2C1=O	none (no result: FN deposit inh, PAX8 reporter, Env fusion inh)
COc1ccc(NC(=O)Nc2ccc3c(c2)C(=O)N([C@@H](C)CO)C[C@@H](C)[C@@H](CN(C)C(=O)Nc2ccc(C(F)(F)F)cc2)O3)cc1	none (no result: FN deposit inh, PAX8 reporter, Env fusion inh)
NCC[C@@H]1CC[C@@H](NC(=O)C2CCC2)[C@H](CO)O1	none
C[C@@H]1CN([C@@H](C)CO)C(=O)c2cc(NS(=O)(=O)c3ccc(F)cc3)ccc2O[C@@H](C)CCCCO[C@@H]1CN(C)S(=O)(=O)c1cccs1	none
CCNC(=O)[C@H]1[C@H](CO)[C@H]2Cn3c(cccc3=O)[C@H]2N1CC1CCCCC1	none (no result: FN deposit inh, PAX8 reporter, FGF22 binding, PGC1a acetyl inh)
C[C@@H]1CN([C@@H](C)CO)S(=O)(=O)c2ccc(-c3ccc(C#N)cc3)cc2O[C@H]1CN(C)Cc1cccc(F)c1	none (no result: FN deposit inh)
COc1ccc(C2(CNC(=O)C(=O)Nc3ccc(C)cc3)CCOCC2)cc1	FGF22 binding 43.4
C[C@@H]1CN([C@@H](C)CO)C(=O)c2cc(NC(=O)CCCN(C)C)ccc2O[C@@H](C)CCCCO[C@@H]1CN(C)C(=O)Nc1ccc2c(c1)OCO2	none (no result: FN deposit inh, Env fusion inh)
Cc1ccc(NC2=C/C(=N\S(=O)(=O)c3cccs3)c3ccccc3C2=O)c(C)c1	PGC1a acetyl inh 92.9 (no result: FN deposit inh, PAX8 reporter, Env fusion inh, FGF22 binding, EWS-Fli inh)
O=C(c1cnccn1)N1CC[C@@H]2[C@@H](CO)Nc3ccc(C#Cc4cccnc4)cc3[C@@H]21	none (no result: Env fusion inh)
COc1ccc(CNCC(O)(c2ccc(Cl)cc2)c2ccc(Cl)cc2)cc1OC	Env fusion inh 63.0 (no result: PAX8 reporter, FGF22 binding, EWS-Fli inh, PGC1a acetyl inh)
COc1ccc(Nc2nc(Cl)nc(Nc3ccc(OC)cc3)n2)cc1	FGF22 binding 43 (no result: PGC1a acetyl inh)
CS(=O)(=O)N1CCc2cc(-c3csc(NC(=O)Cc4cccs4)n3)ccc21	Env fusion inh 76 (no result: FN deposit inh, PAX8 reporter, FGF22 binding, EWS-Fli inh)
O=C(NCCCCNC(=O)c1ccccn1)c1ccccn1	FGF22 binding 43 (no result: PGC1a acetyl inh)
CCC[N+]1(CC#CCC(c2ccccc2)c2ccccc2)CCCCC1	PAX8 reporter inconclusive, Env fusion inh 74.2
Cc1cc(C(=O)Nc2ccc3c(c2)C(=O)N(C)[C@@H]2CC[C@H](CC(=O)NCc4ccc(-c5ccccc5)cc4)O[C@@H]2CO3)no1	PAX8 reporter 80, EWS-Fli inh inconclusive (no result: PGC1a acetyl inh)
C[C@@H]1CN([C@@H](C)CO)C(=O)c2cc(C3=CCCCC3)cnc2O[C@H]1CN(C)Cc1ccccc1F	none
CCCN1C(=O)S/C(=C\c2ccc(N3CCOCC3)o2)C1=O	FGF22 binding 43 (no result: FN deposit inh)
Cn1cccc1Cc1nnc(SCC(=O)N2CCCCCC2)n1CCc1ccccc1	none (no result: PGC1a acetyl inh)
CC=Cc1ccc2n(c1=O)C[C@@H]1[C@@H](CO)[C@H](C(=O)NCc3ccccc3)N(C)[C@H]21 (mixture of isomers)	none (no result: FN deposit inh, PAX8 reporter, Env fusion inh, PGC1a acetyl inh)
Cc1noc(C)c1S(=O)(=O)Nc1ccc2c(c1)C(=O)N([C@@H](C)CO)C[C@@H](C)[C@@H](CN(C)Cc1ccc3c(c1)OCO3)OCCCC[C@@H](C)O2	PGC1a acetyl inh inconclusive
O=C1NC[C@@H](c2ccccc2)OC(=O)[C@H](Cc2ccc(F)cc2)C/C=C\C[C@H]1CC(=O)N(CCO)Cc1ccccc1	none
COC(=O)/C(=C1/Oc2cc(C)oc(=O)c2S1)C(F)(F)F	EWS-Fli inh 54 (no result: FN deposit inh, PAX8 reporter, Env fusion inh)
O=C(c1cccnc1)N1CCN(C/C=C/c2ccccc2)CC1	FGF22 binding 43
Cc1[nH]c(=S)[nH]c(=O)c1CCOc1ccccc1	none (no result: FN deposit inh, PAX8 reporter, Env fusion inh, FGF22 binding, EWS-Fli inh)
CC(C)NC(=O)N1C[C@@H]2[C@H](c3ccccc31)[C@@H](CO)N2C(=O)Nc1cccc(F)c1	none (no result: FN deposit inh, Env fusion inh)
c1ccc(Nc2nc(N3CCCC3)nc(N3CCOCC3)n2)cc1	Env fusion inh 61.5 (no result: PGC1a acetyl inh)

Assay outcomes from PubChem BioAssay.
